Data: ChEMBL document CHEMBL4680120, “Novel anti-Alzheimer phenol-lipoyl hybrids: Synthesis, physico-chemical characterization, and biological evaluation” (Eur J Med Chem, 2020)
In brackets after ≈: the same amount, converted by molar mass. Activity calls are given as the source filed them. The rule behind the calls is not given here.

Key:
[1] = Solubility of compound in water by HPLC analysis; assay type: physicochemical
[2] = Stability in simulated gastric fluid at pH 1.2 assessed as relative difference measured after 15 mins in presence of pepsin by HPLC analysis; assay type: ADME; settings: isolated protein, pH 1.2, 0.25 h
How it was run: (§1)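 Incubation in simulated gastric fluid (pH 1.2, pepsin) or simulated intestinal fluid (pH 6.8, pancreatin). Aliquots deproteinized with ice-cold acetonitrile, centrifuged at 4°C and 12000 rpm for 10 min, filtered, analyzed by HPLC. RD% = (Ci − Cf)/Ci × 100. Stable if RD < 5%. Means of three experiments.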

[3] = Stability in simulated gastric fluid at pH 1.2 assessed as relative difference measured after 30 mins in presence of pepsin by HPLC analysis; assay type: ADME; settings: isolated protein, pH 1.2, 0.5 h; how it was run: as §1
[4] = Stability in simulated gastric fluid at pH 1.2 assessed as relative difference measured after 60 mins in presence of pepsin by HPLC analysis; assay type: ADME; settings: isolated protein, pH 1.2, 1 h; how it was run: as §1
[5] = Stability in simulated intestinal fluid at pH 6.8 assessed as relative difference measured after 15 mins in presence of pancreatin by HPLC analysis; assay type: ADME; settings: simulated gi fluid, pH 6.8, 0.25 h; how it was run: as §1
[6] = Stability in simulated intestinal fluid at pH 6.8 assessed as relative difference measured after 30 mins in presence of pancreatin by HPLC analysis; assay type: ADME; settings: simulated gi fluid, pH 6.8, 0.5 h; how it was run: as §1
[7] = Stability in simulated intestinal fluid at pH 6.8 assessed as relative difference measured after 60 mins in presence of pancreatin by HPLC analysis; assay type: ADME; settings: simulated gi fluid, pH 6.8, 1 h; how it was run: as §1
[8] = Stability in simulated intestinal fluid at pH 6.8 assessed as relative difference measured after 120 mins in presence of pancreatin by HPLC analysis; assay type: ADME; settings: simulated gi fluid, pH 6.8, 2 h; how it was run: as §1
[9] = Stability in simulated intestinal fluid at pH 6.8 assessed as relative difference measured after 180 mins in presence of pancreatin by HPLC analysis; assay type: ADME; settings: simulated gi fluid, pH 6.8, 3 h; how it was run: as §1
[10] = Half life in human plasma by HPLC analysis; assay type: ADME, cell-free
How it was run: (§2)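 Compound stock added to human plasma pre-warmed to 37°C and diluted with 0.02 M phosphate buffer (pH 7.4) to 80% plasma. 100 μL samples taken over time, quenched with 200 μL cold acetonitrile, centrifuged, and supernatant analyzed by HPLC. t½ and kobs are means of three experiments.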

[11] = Stability in human plasma assessed as observed rate constant by HPLC analysis; assay type: ADME, cell-free; how it was run: as §2
SH-SY5Y [12] = assay: Cytotoxicity against human SH-SY5Y cells assessed as reduction in cell viability at 1 to 250 mg/l measured after 48 hrs by MTT assay; assay type: cell-based; settings: dose 1-250 mg/L
How it was run: (§3)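 SH-SY5Y cells grown in DMEM/F12 with 10% FBS and differentiated with retinoic acid (10 μM), seeded at 1×10^4 per well and cultured 24 h. Cells were given hybrids at 1–250 mg/L with or without Aβ1-42 (20 μM) for 48 h. MTT (5 mg/mL) added for 4 h at 37°C, DMSO solubilization, read at 570/630 nm. LDH read at 450 nm. Five independent experiments.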

SH-SY5Y [13] = assay: Neuroprotective activity against amyloid beta (1 to 42)-induced toxicity in human SH-SY5Y cells assessed as increase in cell viability at 1 to 250 mg/l measured after 48 hrs by MTT assay; assay type: functional, cell-based; settings: dose 1-250 mg/L; how it was run: as §3
SH-SY5Y [14] = assay: Neuroprotective activity against amyloid beta (1 to 42)-induced toxicity in human SH-SY5Y cells assessed as increase in cell viability at 1 to 250 mg/l measured after 48 hrs by LDH release assay; assay type: functional, cell-based; settings: dose 1-250 mg/L; how it was run: as §3
[15] = Stability in simulated intestinal fluid at pH 6.8 assessed as hydrolysis measured immediately in presence of pancreatin by HPLC analysis; assay type: ADME; settings: simulated gi fluid; how it was run: as §1
Erythrocyte [16] = assay: Antioxidant activity in human RBC assessed as increase in total antioxidant capacity level up to 400 ug/ml measured after 72 hrs relative to control; assay type: functional; settings: dose microg/ml <=400
SH-SY5Y [17] = assay: Neuroprotective activity against amyloid beta (1 to 42)-induced apoptosis in human SH-SY5Y cells assessed as early apoptotic cells at IC50 measured after 48 hrs by Annexin-V/Propidium iodide staining based flow cytometry (reference value: 0.74%); assay type: functional
SH-SY5Y [18] = assay: Neuroprotective activity against amyloid beta (1 to 42)-induced apoptosis in human SH-SY5Y cells assessed as late apoptotic cells at IC50 measured after 48 hrs by Annexin-V/Propidium iodide staining based flow cytometry (reference value: 33.72%); assay type: functional
SH-SY5Y [19] = assay: Neuroprotective activity against amyloid beta (1 to 42)-induced apoptosis in human SH-SY5Y cells assessed as necrotic cells at IC50 measured after 48 hrs by Annexin-V/Propidium iodide staining based flow cytometry (reference value: 6.99%); assay type: functional
Erythrocyte [20] = assay: Cytoprotective activity against H2O2-induced oxidative damage in human RBC assessed as increase in cell viability measured after 72 hrs by MTT assay; assay type: functional, cell-based
Erythrocyte [21] = assay: Cytoprotective activity against H2O2-induced oxidative damage in human RBC assessed as increase in cell viability measured after 72 hrs by LDH release assay; assay type: functional, cell-based
How it was run: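 Heparinized whole blood cultured with phytohemagglutinin. Cells were co-incubated with 50 or 100 μM hybrid and H2O2 (25 μM). Viability was read by MTT: lymphocytes at 2×10^5 per well, MTT 4 h at 37°C, formazan dissolved in DMSO, absorbance 570 nm. LDH release was measured on 100 μL medium with a commercial kit. Results are relative to untreated control.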

Erythrocyte [22] = assay: Cytoprotective activity against H2O2-induced oxidative damage in human RBC assessed as recovery of H2O2-induced cell death at 50 to 100 uM measured after 72 hrs by MTT assay relative to control; assay type: functional; settings: dose 50-100 µM
Erythrocyte [23] = assay: Cytoprotective activity against H2O2-induced oxidative damage in human RBC assessed as recovery of H2O2-induced cell death at 50 to 100 uM measured after 72 hrs by LDH release assay relative to control; assay type: functional; settings: dose 50-100 µM
How it was run: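 Heparinised human whole blood cultured in phytohemagglutinin-containing chromosome medium and co-incubated with hybrids and H2O2 at 37C for 72 h. LDH released into the culture medium was measured with a commercial kit. Triton X-100 served as positive control, with untreated cultures as reference. Cytoprotection was expressed as viability relative to control.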

Erythrocyte [24] = assay: Cytoprotective activity against H2O2-induced oxidative damage in human RBC assessed as restoration of antioxidant activity measured after 72 hrs by TAC assay; assay type: functional, cell-based
Erythrocyte [25] = assay: Cytoprotective activity against H2O2-induced oxidative damage in human RBC assessed as restoration of antioxidant activity at 50 to 100 uM measured after 72 hrs by TAC assay relative to control; assay type: functional; settings: dose 50-100 µM
SH-SY5Y [26] = assay: Neuroprotective activity against amyloid beta (1 to 42)-induced apoptosis in human SH-SY5Y cells assessed as decrease in DNA fragmentation at IC50 measured after 48 hrs by Hoechst 33258 staining based fluorescence microscopic assay; assay type: functional, cell-based
How it was run: (§4)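 Differentiated SH-SY5Y cells, 4×10^4 per well, exposed 48 h to Aβ1-42 (20 μM) with or without hybrid. Fixed in 4% paraformaldehyde for 30 min, stained with Hoechst 33258 for 15 min. Nuclear chromatin condensation and DNA fragmentation scored by fluorescence microscopy at ×200.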

SH-SY5Y [27] = assay: Neuroprotective activity against amyloid beta (1 to 42)-induced apoptosis in human SH-SY5Y cells assessed as decrease in DNA condensation at IC50 measured after 48 hrs by Hoechst 33258 staining based fluorescence microscopic assay; assay type: functional, cell-based; how it was run: as §4

solubility [1] | fold change (FC) [2] | fold change (FC) [3] | fold change (FC) [4] | fold change (FC) [5] | fold change (FC) [6] | fold change (FC) [7] | fold change (FC) [8] | fold change (FC) [9] | half-life [10] | K [11] | Structure (SMILES) | Activity (SH-SY5Y [12]) | Activity (SH-SY5Y [13]) | Activity (SH-SY5Y [14]) | also measured
110 µg/mL (≈ 249 µM) | 15.23% | 35.89% | 60.98% |  |  |  |  |  | 0.62 h | 1.146 h⁻¹ | COc1ccc(CC(=O)OCCCNC(=O)CCCCC2CCSS2)cc1OC (configuration not stated) | Non-Toxic | Active | Active | Stabilty [15]: Unstable
736 µg/mL (≈ 1840 µM) | 12.34% | 46.72% | 67.34% | 2.5% | 35.4% | 54.62% | 70.45% | 100% | 1.13 h | 0.613 h⁻¹ | O=C(CCCCC1CCSS1)NCCOC(=O)Cc1ccc(O)c(O)c1 (configuration not stated) | Non-Toxic | Active | Active | 
933 µg/mL (≈ 2260 µM) | 72.4% | 86.54% | 100% |  |  |  |  |  | 0.75 h | 0.93 h⁻¹ | O=C(CCCCC1CCSS1)NCCCOC(=O)Cc1ccc(O)c(O)c1 (configuration not stated) | Non-Toxic | Active | Active | Stabilty [15]: Unstable
23 µg/mL (≈ 54.2 µM) | 0.25% | 1.28% | 3.45% | 2.52% | 3.01% | 5.2% | 4.15% | 4.8% | 57.4 h | 0.012 h⁻¹ | COc1cc(/C=C/C(=O)NCCNC(=O)CCCCC2CCSS2)ccc1O (configuration not stated) | Non-Toxic | Active | Active | 
 | 4.67% | 8.23% | 22.16% | 3% | 3.64% | 11.79% | 22.21% | 34.75% | 36.4 h | 0.019 h⁻¹ | COc1ccc(/C=C/C(=O)NCCCCNC(=O)CCCCC2CCSS2)cc1OC (configuration not stated) | Non-Toxic | Active | Active | 

Continued, molecule first:

Structure (SMILES) | solubility [1] | fold change (FC) [2] | fold change (FC) [3] | fold change (FC) [4] | fold change (FC) [5] | fold change (FC) [6] | fold change (FC) [7] | fold change (FC) [8] | fold change (FC) [9] | half-life [10] | K [11] | Activity (SH-SY5Y [12]) | Activity (SH-SY5Y [13]) | Activity (SH-SY5Y [14]) | also measured
O=C(CCCCC1CCSS1)NCCNC(=O)Cc1ccc(O)c(O)c1 (configuration not stated) | 2690 µg/mL (≈ 6740 µM) | 0.63% | 0.99% | 2.74% | 1.89% | 2.17% | 4.02% | 3.78% | 4.32% | 23.1 h | 0.031 h⁻¹ | Non-Toxic | Active | Active | 
O=C1O[C@H]([C@@H](O)CO)C(O)=C1O [ASCORBIC ACID] |  |  |  |  |  |  |  |  |  |  |  |  |  |  | Activity (Erythrocyte [16]): 10.7%
O=C(CCCCC1CCSS1)NCCCNC(=O)Cc1ccc(O)c(O)c1 (configuration not stated) | 235 µg/mL (≈ 570 µM) | 15.27% | 47.45% | 65.48% | 5.6% | 30.4% | 56.3% | 70% | 90.2% | 9.21 h | 0.08 h⁻¹ | Non-Toxic | Active | Active | Activity (SH-SY5Y [17]): 3.88%; Activity (SH-SY5Y [18]): 13.72%; Activity (SH-SY5Y [19]): 1.23%; Activity (Erythrocyte [16]): 26.5%; Activity (Erythrocyte [20]): Dose-dependent effect; Activity (Erythrocyte [21]): Dose-dependent effect; Activity (Erythrocyte [22]): 0.5%; Activity (Erythrocyte [23]): 0.4%; Activity (Erythrocyte [24]): Dose-dependent effect; Activity (Erythrocyte [25]): 79.2%
COc1ccc(CC(=O)NCCCNC(=O)CCCCC2CCSS2)cc1OC (configuration not stated) | 42 µg/mL (≈ 95.3 µM) | 2.9% | 1.89% | 4.03% | 0.45% | 0.73% | 0.9% | 1.32% | 2.09% | > 12 h |  | Non-Toxic | Active | Active | Activity (SH-SY5Y [26]): Active; Activity (SH-SY5Y [27]): Active; Activity (SH-SY5Y [17]): 3.51%; Activity (SH-SY5Y [18]): 16.01%; Activity (SH-SY5Y [19]): 1.66%; Activity (Erythrocyte [16]): 4.2%; Activity (Erythrocyte [20]): Dose-dependent effect; Activity (Erythrocyte [21]): Dose-dependent effect; Activity (Erythrocyte [22]): 0.5%; Activity (Erythrocyte [23]): 0.4%; Activity (Erythrocyte [24]): Dose-dependent effect
O=C(CCCCC1CCSS1)NCCCCNC(=O)Cc1ccc(O)c(O)c1 (configuration not stated) | 81 µg/mL (≈ 190 µM) | 10.37% | 37.63% | 57.89% | 1.5% | 20.44% | 42.7% | 63% | 88.91% | 1.49 h | 0.479 h⁻¹ | Non-Toxic | Active | Active | 
O=C(CCCCC1CCSS1)NCCOCCOC(=O)Cc1ccc(O)c(O)c1 (configuration not stated) | 2480 µg/mL (≈ 5600 µM) | 45.21% | 63.52% | 78.9% | 3.87% | 45.89% | 60.78% | 89.78% | 100% | 2.16 h | 0.32 h⁻¹ | Non-Toxic | Active | Active | 
